# From PubChem BioAssay
# Sampled rows, rich in hits. Any-hit rate of the full collection: about 1.9%.
# DSG3 Ab inh: blocks pemphigus antibody binding to human desmoglein-3; DSG3-coupled beads, scFv-anti-DSG3-GFP binding, flow cytometry; hits give low values; binding (percent of control), % at 10 µM; 310,000 compounds, 0.48% hits; AID 588358;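 active = binding more than 3 SD below its plate's average and above zero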;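 also: hits lower antibody fragment binding to DSG3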
# Target sequence (P32926 whole entry, looked up, the tested form may be a part): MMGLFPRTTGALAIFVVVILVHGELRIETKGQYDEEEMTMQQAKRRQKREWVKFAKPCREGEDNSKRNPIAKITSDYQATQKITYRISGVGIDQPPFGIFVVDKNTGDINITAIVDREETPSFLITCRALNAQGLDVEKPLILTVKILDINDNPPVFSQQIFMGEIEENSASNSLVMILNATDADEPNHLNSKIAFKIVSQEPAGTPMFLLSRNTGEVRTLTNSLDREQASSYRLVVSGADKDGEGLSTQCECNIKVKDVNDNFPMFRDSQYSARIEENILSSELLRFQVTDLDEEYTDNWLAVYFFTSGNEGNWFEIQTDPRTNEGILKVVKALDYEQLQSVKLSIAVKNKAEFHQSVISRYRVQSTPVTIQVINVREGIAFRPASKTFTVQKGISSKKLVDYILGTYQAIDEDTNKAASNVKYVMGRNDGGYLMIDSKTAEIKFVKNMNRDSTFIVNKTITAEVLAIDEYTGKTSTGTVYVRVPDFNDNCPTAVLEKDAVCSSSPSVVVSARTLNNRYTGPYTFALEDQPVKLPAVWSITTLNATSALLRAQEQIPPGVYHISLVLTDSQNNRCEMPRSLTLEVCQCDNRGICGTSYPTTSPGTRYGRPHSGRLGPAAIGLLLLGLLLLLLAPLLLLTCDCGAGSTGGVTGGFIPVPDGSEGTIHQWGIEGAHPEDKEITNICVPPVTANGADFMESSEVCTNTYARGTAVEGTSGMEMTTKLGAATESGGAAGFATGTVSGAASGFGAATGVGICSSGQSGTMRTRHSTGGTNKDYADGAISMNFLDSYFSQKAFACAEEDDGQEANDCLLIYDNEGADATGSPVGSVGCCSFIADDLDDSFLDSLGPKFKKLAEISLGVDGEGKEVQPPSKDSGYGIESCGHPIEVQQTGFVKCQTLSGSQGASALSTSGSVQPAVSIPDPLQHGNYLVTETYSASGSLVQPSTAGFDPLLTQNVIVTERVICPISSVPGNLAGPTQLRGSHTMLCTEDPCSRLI
# Tb MetRS inh: Trypanosoma brucei MetRS inhibition. purified T. brucei MetRS, ATP depletion, Kinase-Glo luminescence. 360,000 compounds, 0.4% hits. AID 624268. inhibition, % at 11.9 µM;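 active = inhibition above a per-plate cutoff of the control wells' mean inhibition plus 3 SD, cut at about 5.5% in these data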;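 also: 0% = DMSO wells median and 100% = median of wells with control inhibitor compound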
#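 System: purified T. brucei MetRS enzyme / Detection: Kinase-Glo luciferase luminescence reporting remaining unconsumed ATP / Medium: HEPES buffer with MgCl2, KCl, DTT, spermine, BSA, pyrophosphatase / Replication: singlicate, one well per compound / Evaluation: percent inhibition relative to median high and low control wells / Schedule: 2 h aminoacylation at 25 °C after 15 min preincubation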
# Rce1 inhib: blocks yeast Ras-converting enzyme; AID 2563; calls only; 290,000 compounds, 0.27% hits; yeast membranes, quenched prenylated peptide cleavage fluorescence;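 active = fall in fluorescence gain of 50% or more versus controls, with final raw signal at or below 3038400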;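 also: plate controls were neutral control wells for no effect and wells lacking membranes for full effect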
# NadD inh: NadD (S. aureus) enzyme inhibition | purified NadD enzyme, colorimetric absorbance read-out | inhibition, % at 20 µM | 360,000 compounds, 0.78% hits; in the data active = inhibition above about 26%
# core dimer inh: blocks dimerization of HCV core protein; TR-FRET GST/Flag-core106 dimerization, 1536-well; inhibition, % at 5 µM; 300,000 compounds, 0.33% hits; AID 1899;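 active = inhibition above the mean of all tested compounds plus 3 SD, set per screening campaign, cut at about 45% in these data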
#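 Assay system: GST-tagged and Flag-tagged HCV core protein residues 1-106 / Times: compound-protein-antibody incubation 4 h at 22.5 °C / Signal: time-resolved FRET, ex 340 nm, em 617 and 671 nm / Evaluation: % inhibition based on acceptor/donor emission ratio / Benchmarks: wells lacking GST-core106 and wells with excess unlabelled core106 / Repeats: singlicate, one well per compound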
# Tb MetRS conf: confirmation of Trypanosoma brucei MetRS inhibitors; shares compounds with Tb MetRS inh; T. brucei MetRS enzyme, luminescence (ATP depletion); inhibition, % at 11.9 µM; 1,400 compounds, 93% hits; in the data active = inhibition above about 7%
# Jurkat tox: kills Jurkat cells in T. brucei MetRS counterscreen; shares compounds with Tb MetRS inh; Jurkat cells viability, ATP luminescence; inhibition, % at 8.3 µM; 1,400 compounds, 12% hits; AID 624413; in the data active = inhibition above about 15%;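 also: 0% = vehicle and 100% = reference inhibitor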
# Tb MetRS inh FP: T. brucei MetRS inhibition, orthogonal assay. 1,400 compounds, 44% hits. AID 651607. inhibition, % at 11.9 µM. shares compounds with Tb MetRS inh. purified T. brucei MetRS, fluorescence polarization; in the data active = inhibition above about 17%;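 also: 0% = vehicle wells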
# Numbers without * were called inactive; i = inactive; . = not tested or not shown.
SMILES,DSG3 Ab inh,Tb MetRS inh,Rce1 inhib,NadD inh,core dimer inh,Tb MetRS conf,Jurkat tox,Tb MetRS inh FP
CCCOc1ccc(-c2nnn(CC(=O)OCC)n2)cc1,100,-1,i,-2,-9,.,.,.
O=C(CN1C(=O)/C(=C2\SC(=S)N(CCS(=O)(=O)O)C2=O)c2ccccc21)Nc1cccc(Br)c1,45*,19*,i,51*,-13,20*,-5,1
Cc1ccc(NC(=O)CN(C)C(=O)c2ccc(C(F)(F)F)cc2)cc1,108,6.2*,i,-8,-12,26*,6,10
O=C(Nn1c(O)c(C=C2N=c3ccccc3=N2)sc1=S)c1ccc(Cl)cc1,94,6.4*,i,-8,-5,21*,6,30*
CC(C)c1nnc(NC(=O)CCC(=O)NCc2ccc(F)cc2)s1,.,0,i,5,6,.,.,.
CN1CCN(S(=O)(=O)c2ccc3ccccc3c2)CC1,106,1,i,-4,-3,.,.,.
O=C1CCCC(=NNC(=O)c2cc3ccccc3cc2O)C1,94,5.9*,.,4,.,24*,1,14
Cc1cc(C(=O)NCC(=O)Nc2c(C)cccc2C)c2ccccc2n1,.,11*,.,0,.,3,0,-2
CN(C)CCCCOc1ccc(Br)cc1Cl,102,8.0*,i,-10,-6,21*,7,11
O=C(CNC(=O)c1ccc(Br)o1)NCc1ccc(Cl)cc1Cl,.,18*,i,-1,.,45*,-3,15
CN(C)CCNC(=O)c1ccc(COc2ccc(Cl)cc2Cl)cc1,99,9.7*,i,-8,-5,16*,27*,13
CCN(CC)c1ccc2cc(C=O)c(=O)oc2c1,410,0,i,5,0,.,.,.
COc1ccc(CNC(=O)CSc2nc3ccccc3n2C(C)=O)cc1,116,17*,i,-5,9,29*,-3,10
Oc1c(C=C2N=c3ccccc3=N2)sc(=S)n1C1CCCC1,92,0,i,-2,-6,.,.,.
CCc1cccc(NC(=O)CCCSc2nc3ccccc3[nH]2)c1,129,26*,i,-5,4,44*,6,17*
CCCCn1c(NC(C)=O)c(C#N)c2nc3ccccc3nc21,98,0,i,1,11,.,.,.
COc1cc([N+](=O)[O-])cc(/C=N/NC(=O)c2cc(C)nc3ccccc23)c1O,102,2,i,4,-7,.,.,.
Nc1nc(Nc2cccc(F)c2)nc2ccccc12,107,24*,i,-5,-3,34*,15,20*
CN1CCN(C(=O)Nc2cccc3ccccc23)CC1,92,0,i,3,1,.,.,.
Cc1ccc(S(=O)(=O)/C(C#N)=C/c2c[nH]c3ccccc23)cc1,104,19*,i,-7,0,40*,-1,24*
O=C(COc1ccc(Cl)cc1Cl)NNC(=S)NCc1ccco1,88,6.4*,i,2,13,4,12,15
Cc1cccc(N2C(=O)C3C4C=CC(C4)C3C2=O)c1 (configuration not stated),100,0,i,2,-3,.,.,.
CCOc1ccc(CN2CCN(Cc3cc4ccccc4[nH]3)CC2CCO)cc1 (configuration not stated),101,14*,i,1,.,26*,5,13
Cn1c(NCc2cccc(Br)c2)nc2ccccc21,.,40*,i,7,0,53*,8,29*
O=C(Cc1ccccc1)N/N=C/c1cccn1-c1ccc([N+](=O)[O-])cc1,.,13*,i,-1,23,34*,-2,17
SMILES,DSG3 Ab inh,Tb MetRS inh,Rce1 inhib,NadD inh,core dimer inh,Tb MetRS conf,Jurkat tox,Tb MetRS inh FP
CN(CC(=O)Nc1ccc(Cl)cc1)C(=O)CCc1ccccc1,106,20*,i,-2,2,39*,-5,18*
O=C(CN1C(=O)NC(c2ccccc2)(c2ccccc2)C1=O)Nc1ccc(N2CCOCC2)cc1,124,0,.,5,.,.,.,.
O=C(NCCCN1CCOCC1)c1ccc(-c2ccc(Cl)cc2)o1,97,0,i,-2,2,.,.,.
COc1ccc(NC(=O)c2ccc(-n3cncn3)c([N+](=O)[O-])c2)cc1OC,94,15*,i,-6,1,59*,3,33*
CCCOc1ccc(C2C(C(=O)c3ccco3)=C(O)C(=O)N2CCCn2ccnc2)cc1 (configuration not stated),103,0,i,12,7,.,.,.
COc1cc(OC)c(NC(=S)Nc2cccc(C(C)=O)c2)cc1Cl,98,2,i,-13,9,.,.,.
Cc1ccc2[nH]cc(S(=O)(=O)c3ccc(C)c(C)c3)c(=O)c2c1,92,6.8*,i,-3,6,38*,4,9
CCN=C(Nc1cccc(F)c1)SC1CC(=O)N(c2ccc(OC)cc2)C1=O (configuration not stated),108,0,i,-1,6,.,.,.
N=C(N)N=Nc1c(O)[nH]c2ccc(Br)cc12,80,0,.,-4,-12,.,.,.
COc1ccc(C2=NN(C(=O)CSc3ncccn3)C(c3ccc(C)cc3)C2)cc1 (configuration not stated),90,0,i,-2,12,.,.,.
O=C(COc1ccc(Cl)cc1Cl)N/N=C/c1ccc[nH]1,105,6.6*,i,-2,-6,36*,1,27*
CCc1ccc(NC(=O)c2ccc(-n3cncn3)c([N+](=O)[O-])c2)cc1,99,13*,i,4,-9,39*,1,20*
CCn1c(N2CCN(S(=O)(=O)c3ccc(F)cc3)CC2)nc2ccccc21,107,-1,i,-6,1,.,.,.
O=C(CCCC(=O)NN=Cc1ccc(Cl)cc1Cl)NN=Cc1ccc(Cl)cc1Cl,95,0,.,13,.,.,.,.
Cc1cc(C)cc(Cn2c3ccc(NC(=S)NCc4ccccc4F)cc3c(=O)n2C)c1,.,8.5*,.,6,.,33*,-7,16
COc1cc(OC)cc(C(=O)NNC(=O)c2ccc(-n3cncn3)c([N+](=O)[O-])c2)c1,104,6.0*,i,2,2,31*,3,17*
O=C(CCCOc1ccc(Cl)cc1Cl)N/N=C/c1ccccc1O,126,37*,i,-1,-9,80*,82*,76*
O=C(Cc1ccccc1)Nc1nonc1NC(=O)c1ccccc1,100,9.1*,i,0,1,16*,4,10
O=S(=O)(c1ccc(-c2csc(Nc3ccc(Br)cc3)n2)cc1)N1CCCC1,116,0,i,18,6,.,.,.
